Assay results reported in ChEMBL document CHEMBL1139476, “Radioiodinated flavones for in vivo imaging of beta-amyloid plaques in the brain” (J Med Chem, 2005).

Tests used:
Stomach [1] = assay: Biodistribution per organ in ddY mouse stomach at 2 uCi, iv after 30 mins; assay type: ADME, organism-based; details: in vivo, 0.5 h
Outline: (§1)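 Normal mice injected intravenously with the 125I-labelled flavone; killed at each time point, stomach removed and counted in a γ counter. Value given as % injected dose per whole organ; mean (SD) of three to five animals per interval.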

Brain [2] = assay: Biodistribution in ddY mouse brain at 2 uCi, iv after 60 mins; assay type: ADME, organism-based; details: in vivo, 1 h
Outline: (§2)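 Normal mice given the 125I-labelled flavone intravenously; killed at each time point postinjection, organs removed, weighed and counted in a γ counter. Radioactivity expressed as % injected dose per gram tissue; mean (SD) of three to five animals per interval.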

Intestine [3] = assay: Biodistribution in ddY mouse intestine at 2 uCi, iv after 2 mins; assay type: ADME, organism-based; details: in vivo; outline: as §2
Blood [4] = assay: Biodistribution in ddY mouse blood at 2 uCi, iv after 60 mins; assay type: ADME, organism-based; details: in vivo, 1 h; outline: as §2
Blood [5] = assay: Biodistribution in ddY mouse blood at 2 uCi, iv after 30 mins; assay type: ADME, organism-based; details: in vivo, 0.5 h; outline: as §2
Stomach [6] = assay: Biodistribution per organ in ddY mouse stomach at 2 uCi, iv after 60 mins; assay type: ADME, organism-based; details: in vivo, 1 h; outline: as §1
Intestine [7] = assay: Biodistribution in ddY mouse intestine at 2 uCi, iv after 60 mins; assay type: ADME, organism-based; details: in vivo, 1 h; outline: as §2
Heart [8] = assay: Biodistribution in ddY mouse heart at 2 uCi, iv after 60 mins; assay type: ADME, organism-based; details: in vivo, 1 h; outline: as §2
Spleen [9] = assay: Biodistribution in ddY mouse spleen at 2 uCi, iv after 60 mins; assay type: ADME, organism-based; details: in vivo, 1 h; outline: as §2
Blood [10] = assay: Biodistribution in ddY mouse blood at 2 uCi, iv after 2 mins; assay type: ADME, organism-based; details: in vivo; outline: as §2
Kidney [11] = assay: Biodistribution in ddY mouse kidney at 2 uCi, iv after 10 mins; assay type: ADME, organism-based; details: in vivo; outline: as §2
Kidney [12] = assay: Biodistribution in ddY mouse kidney at 2 uCi, iv after 30 mins; assay type: ADME, organism-based; details: in vivo, 0.5 h; outline: as §2
Liver [13] = assay: Biodistribution in ddY mouse liver at 2 uCi, iv after 30 mins; assay type: ADME, organism-based; details: in vivo, 0.5 h; outline: as §2
Brain [14] = assay: Biodistribution in ddY mouse brain at 2 uCi, iv after 2 mins; assay type: ADME, organism-based; details: in vivo; outline: as §2
Heart [15] = assay: Biodistribution in ddY mouse heart at 2 uCi, iv after 10 mins; assay type: ADME, organism-based; details: in vivo; outline: as §2
Brain [16] = assay: Biodistribution in ddY mouse brain at 2 uCi, iv after 10 mins; assay type: ADME, organism-based; details: in vivo; outline: as §2
Kidney [17] = assay: Biodistribution in ddY mouse kidney at 2 uCi, iv after 2 mins; assay type: ADME, organism-based; details: in vivo; outline: as §2
Brain [18] = assay: Biodistribution in ddY mouse brain at 2 uCi, iv after 30 mins; assay type: ADME, organism-based; details: in vivo, 0.5 h; outline: as §2
Heart [19] = assay: Biodistribution in ddY mouse heart at 2 uCi, iv after 30 mins; assay type: ADME, organism-based; details: in vivo, 0.5 h; outline: as §2
Liver [20] = assay: Biodistribution in ddY mouse liver at 2 uCi, iv after 60 mins; assay type: ADME, organism-based; details: in vivo, 1 h; outline: as §2
Blood [21] = assay: Biodistribution in ddY mouse blood at 2 uCi, iv after 10 mins; assay type: ADME, organism-based; details: in vivo; outline: as §2
Liver [22] = assay: Biodistribution in ddY mouse liver at 2 uCi, iv after 2 mins; assay type: ADME, organism-based; details: in vivo; outline: as §2
Heart [23] = assay: Biodistribution in ddY mouse heart at 2 uCi, iv after 2 mins; assay type: ADME, organism-based; details: in vivo; outline: as §2
Stomach [24] = assay: Biodistribution per organ in ddY mouse stomach at 2 uCi, iv after 10 mins; assay type: ADME, organism-based; details: in vivo; outline: as §1
Spleen [25] = assay: Biodistribution in ddY mouse spleen at 2 uCi, iv after 30 mins; assay type: ADME, organism-based; details: in vivo, 0.5 h; outline: as §2
Intestine [26] = assay: Biodistribution in ddY mouse intestine at 2 uCi, iv after 10 mins; assay type: ADME, organism-based; details: in vivo; outline: as §2
[27] = Partition coefficient, log P at pH 7.4; assay type: physicochemical; details: octanol/water
Outline: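 Radioiodinated tracer shaken 3 min at room temperature in 1-octanol and 0.1 M phosphate buffer pH 7.4, centrifuged 5 min. Equal aliquots of each layer counted; ratio of octanol to buffer counts, with octanol layer repartitioned until values were consistent. Triplicate, repeated three times; mean (SD) of three experiments.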

Kidney [28] = assay: Biodistribution in ddY mouse kidney at 2 uCi, iv after 60 mins; assay type: ADME, organism-based; details: in vivo, 1 h; outline: as §2
Spleen [29] = assay: Biodistribution in ddY mouse spleen at 2 uCi, iv after 10 mins; assay type: ADME, organism-based; details: in vivo; outline: as §2
Stomach [30] = assay: Biodistribution per organ in ddY mouse stomach at 2 uCi, iv after 2 mins; assay type: ADME, organism-based; details: in vivo; outline: as §1
Intestine [31] = assay: Biodistribution in ddY mouse intestine at 2 uCi, iv after 30 mins; assay type: ADME, organism-based; details: in vivo, 0.5 h; outline: as §2
Spleen [32] = assay: Biodistribution in ddY mouse spleen at 2 uCi, iv after 2 mins; assay type: ADME, organism-based; details: in vivo; outline: as §2
Liver [33] = assay: Biodistribution in ddY mouse liver at 2 uCi, iv after 10 mins; assay type: ADME, organism-based; details: in vivo; outline: as §2
[34] = target: T1, Amyloid-beta precursor protein (Homo sapiens, UniProt P05067); assay: Displacement of [125I]6-iodo-4'-dimethyaminofl avone from beta amyloid (1-40) protein aggregates
T1 sequence (P05067 whole entry): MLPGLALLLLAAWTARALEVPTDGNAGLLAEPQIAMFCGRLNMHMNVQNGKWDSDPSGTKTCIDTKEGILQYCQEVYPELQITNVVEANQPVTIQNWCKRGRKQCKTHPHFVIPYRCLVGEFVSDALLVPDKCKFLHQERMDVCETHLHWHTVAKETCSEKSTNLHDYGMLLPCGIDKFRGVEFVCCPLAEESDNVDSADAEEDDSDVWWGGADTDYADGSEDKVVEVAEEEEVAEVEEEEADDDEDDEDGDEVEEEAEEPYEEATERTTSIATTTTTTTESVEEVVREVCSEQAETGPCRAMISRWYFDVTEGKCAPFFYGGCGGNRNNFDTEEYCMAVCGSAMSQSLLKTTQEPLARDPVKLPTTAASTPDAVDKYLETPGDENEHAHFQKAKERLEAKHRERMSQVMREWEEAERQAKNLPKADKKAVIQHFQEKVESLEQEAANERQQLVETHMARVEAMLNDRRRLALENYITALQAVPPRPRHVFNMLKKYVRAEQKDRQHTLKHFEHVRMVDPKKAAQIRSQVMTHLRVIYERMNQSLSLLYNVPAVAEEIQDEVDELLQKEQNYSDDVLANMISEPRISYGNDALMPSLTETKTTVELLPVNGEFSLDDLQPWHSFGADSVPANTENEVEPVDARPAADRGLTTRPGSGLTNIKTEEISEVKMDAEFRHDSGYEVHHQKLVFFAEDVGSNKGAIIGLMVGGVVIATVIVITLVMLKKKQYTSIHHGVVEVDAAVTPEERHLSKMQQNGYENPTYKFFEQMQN

[35] = target: T1, Amyloid-beta precursor protein; assay: Displacement of [125I]6-iodo-4'-dimethyaminofl avone from beta amyloid (1-42) protein aggregates

Compound | Drug uptake (Stomach [1]) | Drug uptake (Brain [2]) | Drug uptake (Intestine [3]) | Drug uptake (Blood [4]) | Drug uptake (Blood [5]) | Drug uptake (Stomach [6]) | Drug uptake (Intestine [7]) | Drug uptake (Heart [8]) | Drug uptake (Spleen [9]) | Drug uptake (Blood [10]) | Drug uptake (Kidney [11]) | Drug uptake (Kidney [12]) | Drug uptake (Liver [13]) | Drug uptake (Brain [14]) | Drug uptake (Heart [15]) | Drug uptake (Brain [16]) | Drug uptake (Kidney [17]) | Drug uptake (Brain [18]) | Drug uptake (Heart [19]) | Drug uptake (Liver [20]) | other results
CNc1ccc(-c2cc(=O)c3cc([125I])ccc3o2)cc1 | 1.44 % ID/organ | 1.19 % ID/g | 3.1 % ID/g | 1.5 % ID/g | 1.34 % ID/g | 1.8 % ID/organ | 21.48 % ID/g | 1.28 % ID/g | 1.52 % ID/g | 1.89 % ID/g | 5.21 % ID/g | 3.85 % ID/g | 18.61 % ID/g | 4.12 % ID/g | 2.66 % ID/g | 3.68 % ID/g | 8.13 % ID/g | 1.84 % ID/g | 1.67 % ID/g | 15.14 % ID/g | Drug uptake (Blood [21]): 1.39 % ID/g; Drug uptake (Liver [22]): 16.28 % ID/g; Drug uptake (Heart [23]): 4.87 % ID/g; Drug uptake (Stomach [24]): 0.87 % ID/organ; Drug uptake (Spleen [25]): 1.76 % ID/g; Drug uptake (Intestine [26]): 7.91 % ID/g; logD [27]: 2.15; Drug uptake (Kidney [28]): 3.05 % ID/g; Drug uptake (Spleen [29]): 2.31 % ID/g; Drug uptake (Stomach [30]): 0.78 % ID/organ; Drug uptake (Intestine [31]): 12.84 % ID/g; Drug uptake (Spleen [32]): 2.57 % ID/g; Drug uptake (Liver [33]): 25.28 % ID/g
COc1ccc(-c2cc(=O)c3cc([125I])ccc3o2)cc1 | 0.55 % ID/organ | 0.17 % ID/g | 3.52 % ID/g | 0.23 % ID/g | 0.4 % ID/g | 0.31 % ID/organ | 30.05 % ID/g | 0.47 % ID/g | 3.67 % ID/g | 1.87 % ID/g | 6.3 % ID/g | 4.51 % ID/g | 3.75 % ID/g | 4 % ID/g | 2.25 % ID/g | 2.36 % ID/g | 7.99 % ID/g | 0.51 % ID/g | 0.84 % ID/g | 1.88 % ID/g | Drug uptake (Blood [21]): 1.19 % ID/g; Drug uptake (Liver [22]): 8.96 % ID/g; Drug uptake (Heart [23]): 4.98 % ID/g; Drug uptake (Stomach [24]): 0.45 % ID/organ; Drug uptake (Spleen [25]): 0.55 % ID/g; Drug uptake (Intestine [26]): 14.39 % ID/g; logD [27]: 2.41; Drug uptake (Kidney [28]): 1.46 % ID/g; Drug uptake (Spleen [29]): 1.38 % ID/g; Drug uptake (Stomach [30]): 0.68 % ID/organ; Drug uptake (Intestine [31]): 22.51 % ID/g; Drug uptake (Spleen [32]): 2.7 % ID/g; Drug uptake (Liver [33]): 9.01 % ID/g
O=c1cc(-c2ccc(O)cc2)oc2ccc([125I])cc12 | 1.56 % ID/organ | 0.08 % ID/g | 3.12 % ID/g | 0.2 % ID/g | 0.66 % ID/g | 0.81 % ID/organ | 27.28 % ID/g | 0.12 % ID/g | 0.17 % ID/g | 2.77 % ID/g | 15.11 % ID/g | 6.45 % ID/g | 6.8 % ID/g | 3.31 % ID/g | 1.6 % ID/g | 1.9 % ID/g | 14.79 % ID/g | 0.52 % ID/g | 0.53 % ID/g | 4.78 % ID/g | Drug uptake (Blood [21]): 1.58 % ID/g; Drug uptake (Liver [22]): 9.77 % ID/g; Drug uptake (Heart [23]): 5.51 % ID/g; Drug uptake (Stomach [24]): 0.59 % ID/organ; Drug uptake (Spleen [25]): 0.56 % ID/g; Drug uptake (Intestine [26]): 11.26 % ID/g; logD [27]: 1.92; Drug uptake (Kidney [28]): 1.66 % ID/g; Drug uptake (Spleen [29]): 1.55 % ID/g; Drug uptake (Stomach [30]): 0.89 % ID/organ; Drug uptake (Intestine [31]): 22.01 % ID/g; Drug uptake (Spleen [32]): 3.92 % ID/g; Drug uptake (Liver [33]): 8.24 % ID/g
CN(C)c1ccc(-c2cc(=O)c3cc([125I])ccc3o2)cc1 | 1.17 % ID/organ | 0.99 % ID/g | 2.24 % ID/g | 1.15 % ID/g | 1.2 % ID/g | 1.06 % ID/organ | 18.64 % ID/g | 1.07 % ID/g | 1.18 % ID/g | 1.87 % ID/g | 4.31 % ID/g | 3.4 % ID/g | 15.71 % ID/g | 3.22 % ID/g | 2.47 % ID/g | 3.61 % ID/g | 8.33 % ID/g | 1.89 % ID/g | 1.69 % ID/g | 12.4 % ID/g | Drug uptake (Blood [21]): 1.07 % ID/g; Drug uptake (Liver [22]): 15.41 % ID/g; Drug uptake (Heart [23]): 5.63 % ID/g; Drug uptake (Stomach [24]): 0.63 % ID/organ; Drug uptake (Spleen [25]): 1.58 % ID/g; Drug uptake (Intestine [26]): 6.56 % ID/g; logD [27]: 2.69; Drug uptake (Kidney [28]): 2.32 % ID/g; Drug uptake (Spleen [29]): 1.92 % ID/g; Drug uptake (Stomach [30]): 0.73 % ID/organ; Drug uptake (Intestine [31]): 12.97 % ID/g; Drug uptake (Spleen [32]): 2.72 % ID/g; Drug uptake (Liver [33]): 21.85 % ID/g
Nc1c(/N=N/c2ccc(-c3ccc(/N=N/c4cc(S(=O)(=O)O)c5ccccc5c4N)cc3)cc2)cc(S(=O)(=O)O)c2ccccc12 [CONGO RED] |  |  |  |  |  |  |  |  |  |  |  |  |  |  |  |  |  |  |  |  | Ki [34]: > 1000 nM; Ki [35]: > 1000 nM
